Assay results as given in ChEMBL document CHEMBL3259662 (ACS Med Chem Lett, 2014).
≈ marks a conversion by molar mass, not a printed value. Calls of active or inactive are those of the source. No cut-off for these calls is given here.

Tests used:
Candida albicans = assay: Antifungal activity against Candida albicans by CLSI method; assay type: functional, organism-based
[1] = Selectivity index, ratio of cytotoxicity for African green monkey Vero cells to IC50 for Cryptococcus neoformans ATCC 90113; assay type: toxicity, cell-based; conditions: read-out: Selectivity Index
[2] = Binding affinity to EYPC/cholesterol by transmission electron microscopy
Procedure, shortened: (§1)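 Small unilamellar vesicles were made by a literature method, either EYPC/EYPG or EYPC/cholesterol, and incubated with or without peptide. Samples were deposited on carbon-coated copper grids, negatively stained with 2% (w/v) phosphotungstic acid and imaged by TEM to judge vesicle integrity and morphology.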

Cryptococcus neoformans [3] = assay: Antifungal activity against Cryptococcus neoformans ATCC 90113 after 70 to 74 hrs by CLSI method; assay type: functional, organism-based; conditions: for IC50 / MIC: Cryptococcus neoformans, ATCC 90113
Procedure, shortened: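 Growth inhibition of C. neoformans per the CLSI protocol. […] MIC is the lowest test concentration with no detectable growth. MFC is the lowest concentration killing 100% of the organism.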

LLC-PK1 = assay: Cytotoxicity against pig LLC-PK1 cells assessed as cell viability after 48 hrs by neutral red uptake assay; assay type: cell-based, Sus scrofa; conditions: llc-pk1, 48 h
Procedure, shortened: (§2)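 Neutral red uptake assay in human cancer lines SK-MEL, KB, BT-549 and SK-OV-3 and in noncancerous mammalian kidney cells VERO and LLC-PK1. The highest tested concentration was 10 μg/mL.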

[4] = Binding affinity to EYPC/EYPG assessed as disruption of SUVs integrity by transmission electron microscopy; procedure, shortened: as §1
BT-549 = assay: Cytotoxicity against human BT549 cells assessed as cell viability after 48 hrs by neutral red uptake assay; assay type: cell-based; conditions: bt-549, 48 h; procedure, shortened: as §2
Escherichia coli = assay: Antibacterial activity against Escherichia coli ATCC 35218 after 16 to 20 hrs by CLSI method; assay type: functional, organism-based
KB = assay: Cytotoxicity against human KB cells assessed as cell viability after 48 hrs by neutral red uptake assay; assay type: cell-based; procedure, shortened: as §2
Lipid bilayer = assay: Binding affinity to small unilamellar vesicles assessed as destruction of membrane by transmission electron microscopy; procedure, shortened: as §1
[5] = Selectivity index, ratio of cytotoxicity for human KB cells to IC50 for Cryptococcus neoformans ATCC 90113; assay type: toxicity, cell-based; conditions: read-out: Selectivity Index
Vero = assay: Cytotoxicity against African green monkey Vero cells assessed as cell viability after 48 hrs by neutral red uptake assay; assay type: cell-based; conditions: chlorocebus sabaeus; procedure, shortened: as §2
Cryptococcus neoformans [6] = assay: Ratio of amphotericin B MFC to compound MFC for Cryptococcus neoformans ATCC 90113 after 70 to 74 hrs by CLSI method; assay type: functional
SK-OV-3 = assay: Cytotoxicity against human SKOV3 cells assessed as cell viability after 48 hrs by neutral red uptake assay; assay type: cell-based; conditions: sk-ov-3, 48 h; procedure, shortened: as §2
Aspergillus fumigatus = assay: Antifungal activity against Aspergillus fumigatus by CLSI method; assay type: functional, organism-based
Pichia kudriavzevii = assay: Antifungal activity against Candida krusei by CLSI method; assay type: functional, organism-based
SK-MEL = assay: Cytotoxicity against human SK-MEL cells assessed as cell viability after 48 hrs by neutral red uptake assay; assay type: cell-based; procedure, shortened: as §2
[7] = Selectivity index, ratio of cytotoxicity for human SKOV3 cells to IC50 for Cryptococcus neoformans ATCC 90113; assay type: toxicity, cell-based, SK-OV-3; conditions: read-out: Selectivity Index
[8] = Selectivity index, ratio of cytotoxicity for pig LLC-PK1 cells to IC50 for Cryptococcus neoformans ATCC 90113; assay type: toxicity, cell-based; conditions: read-out: Selectivity Index
[9] = Selectivity index, ratio of cytotoxicity for human BT549 cells to IC50 for Cryptococcus neoformans ATCC 90113; assay type: toxicity, cell-based, BT-549; conditions: read-out: Selectivity Index
Nakaseomyces glabratus = assay: Antifungal activity against Candida glabrata by CLSI method; assay type: functional, organism-based
[10] = Selectivity index, ratio of cytotoxicity for human SK-MEL cells to IC50 for Cryptococcus neoformans ATCC 90113; assay type: toxicity, cell-based; conditions: read-out: Selectivity Index
Staphylococcus aureus [11] = assay: Antibacterial activity against methicillin-resistant Staphylococcus aureus ATCC 33591 after 16 to 20 hrs by CLSI method; assay type: functional, organism-based
Staphylococcus aureus [12] = assay: Antibacterial activity against Staphylococcus aureus ATCC 29213 by CLSI method; assay type: functional, organism-based
[13] = Retention time of the compound by reverse phase HPLC analysis; assay type: physicochemical
Procedure, shortened: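 Reverse-phase HPLC on a C-18 column (25 cm × 4.6 mm, 5 μM) at 1 mL/min over 40 min. The gradient ran 85−5% with A = 0.1% TFA in H2O and B = 0.1% TFA in CH3CN. Detection was at 220 nm.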

| SMILES | Activity (Candida albicans) | selectivity ratio [1] | MFC100 (Cryptococcus neoformans [3]) [µg/mL] | IC50 (Cryptococcus neoformans [3]) [µg/mL] | MIC (Cryptococcus neoformans [3]) [µg/mL] | Activity (LLC-PK1) [µg/mL] | Activity (BT-549) [µg/mL] | Activity (Escherichia coli) | Activity (KB) [µg/mL] | selectivity ratio [5] | Activity (Vero) [µg/mL] | Ratio (Cryptococcus neoformans [6]) | Activity (SK-OV-3) [µg/mL] | Activity (Aspergillus fumigatus) | Activity (Pichia kudriavzevii) | Activity (SK-MEL) [µg/mL] | selectivity ratio [7] | selectivity ratio [8] | selectivity ratio [9] | Activity (Nakaseomyces glabratus) | also measured |
| --- | --- | --- | --- | --- | --- | --- | --- | --- | --- | --- | --- | --- | --- | --- | --- | --- | --- | --- | --- | --- | --- |
| CC(C)(C)c1ccc(-c2nc(C[C@H](NC(=O)[C@@H](N)CCCNC(=N)N)C(=O)N[C@@H](CCCNC(=N)N)C(=O)NCc3ccccc3)c[nH]2)cc1 | inactive | > 143 | 0.16 (≈ 0.232 µM) | 0.07 (≈ 0.102 µM) | 0.16 (≈ 0.232 µM) | > 10 | > 10 | inactive | > 10 | > 143 | > 10 | 8 | > 10 | inactive | inactive | > 10 | > 143 | > 143 | > 143 | inactive | Activity [2]: inactive; Activity [4]: Active; Activity (Lipid bilayer): Active; selectivity ratio [10]: > 143 |
| CC(C)(C)OC(=O)N[C@@H](CCCNC(=N)N)C(=O)N[C@@H](Cc1c[nH]c(-c2ccc(C(C)(C)C)cc2)n1)C(=O)N[C@@H](CCCNC(=N)N)C(=O)NCc1ccccc1 | inactive | > 55.6 | 0.63 (≈ 0.798 µM) | 0.18 (≈ 0.228 µM) | 0.63 (≈ 0.798 µM) | > 10 | > 10 | inactive | > 10 | > 55.6 | > 10 | 2 | > 10 | inactive | inactive | > 10 | > 55.6 | > 55.6 | > 55.6 | inactive | MBC100 (Staphylococcus aureus [11]): inactive; MIC (Staphylococcus aureus [11]; Staphylococcus aureus, ATCC 33591): 20 µg/mL (≈ 25.3 µM); IC50 (Staphylococcus aureus [11]; Staphylococcus aureus, ATCC 33591, read-out: IC50): 11.5 µg/mL (≈ 14.6 µM); IC50 (Staphylococcus aureus [12]): 12.5 µg/mL (≈ 15.9 µM); MBC100 (Staphylococcus aureus [12]): inactive; MIC (Staphylococcus aureus [12]): 20 µg/mL (≈ 25.3 µM); Retention_time [13]: 24.41 min; selectivity ratio [10]: > 55.6 |
